How the values were obtained:
A549 [1] = assay: Cytotoxicity against human A549 cells up to 12.5 uM after 48 hrs by MTT assay; format: functional, cell-based
A549 [2] = assay: Cytotoxicity against human A549 cells at >= 25 uM after 48 hrs by MTT assay; format: cell-based; conditions: a549, 48 h
dengue virus type 2 [3] = assay: Antiviral activity against Dengue virus 2 NGC infected in human A549 cells by CFI assay; format: functional, organism-based
How it was run: (§1)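 CFI assay: A549 cells seeded 2 × 10^4/well, infected next day (MOI 0.3 for DENV-2) with compound-virus mixture for 1 h, then refed with compound-containing medium. On day 2 cells were methanol-fixed at 4°C and intracellular E protein detected by ELISA (4G2 primary, HRP anti-mouse secondary). EC50 is the average of two independent experiments.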

dengue virus type 1 = assay: Antiviral activity against Dengue virus 1 MY10245 infected in human A549 cells by CFI assay; format: functional, organism-based; how it was run: as §1
dengue virus type 2 [4] = assay: Antiviral activity against Dengue virus 2 MY10340 infected in human A549 cells by CFI assay; format: functional, organism-based; how it was run: as §1
dengue virus type 3 = assay: Antiviral activity against Dengue virus 3 MY22366 infected in human A549 cells by CFI assay; format: functional, organism-based; how it was run: as §1
dengue virus type 4 = assay: Antiviral activity against Dengue virus 4 MY22713 infected in human A549 cells by CFI assay; format: functional, organism-based; how it was run: as §1
dengue virus type 2 [5] = assay: Antiviral activity against Dengue virus 2 NGC infected in human PBMC cells by plaque assay; format: functional, organism-based
[6] = Cmax in CD-1 mouse at 25 mg/kg, po by LC-MS-MS analysis; format: ADME, organism-based; parameters: dose 25 mg/kg, route oral; conditions: in vivo
How it was run: (§2)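 Female CD-1 mice dosed orally at 25 mg/kg, formulated at 2.5 mg/ml in 0.1 N HCl (1.5 equimolar), pH 3.5 with NaOH, topped off with 100 mM citrate pH 3.5. Blood taken from three animals per time point, 0.08–24 h. Plasma acetonitrile-methanol-acetic acid extract analysed by LC-MS-MS (LLOQ 9.2 ng/ml). Mean profile fitted noncompartmentally; F from dose-corrected p.o./i.v. AUC.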

[7] = Tmax in CD-1 mouse at 25 mg/kg, po by LC-MS-MS analysis; format: ADME, organism-based; parameters: dose 25 mg/kg, route oral; conditions: in vivo; how it was run: as §2
Mus musculus = assay: AUC (0 to infinity) in CD-1 mouse at 25 mg/kg, po by LC-MS-MS analysis; format: ADME, organism-based, Plasma; parameters: time infinity, dose 25 mg/kg, route oral; conditions: in vivo; how it was run: as §2
[8] = Oral bioavailability in CD-1 mouse at 25 mg/kg by LC-MS-MS analysis; format: ADME, organism-based; conditions: in vivo; how it was run: as §2
[9] = Volume of distribution in CD-1 mouse at 5 mg/kg, iv by LC-MS-MS analysis; format: ADME, organism-based; parameters: dose 5 mg/kg, route intravenous; conditions: in vivo
How it was run: (§3)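 Female CD-1 mice, single i.v. injection of 5 mg/kg (1 mg/ml) in pH 3.5 HCl/citrate formulation. Blood from three animals at 0.02–24 h; heparinized plasma extracted and quantified by LC-MS-MS (LLOQ 9.2 ng/ml). Noncompartmental analysis of the mean concentration-time profile.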

[10] = Clearance in CD-1 mouse at 5 mg/kg, iv by LC-MS-MS analysis; format: ADME, organism-based; parameters: dose 5 mg/kg, route intravenous; conditions: in vivo; how it was run: as §3
[11] = Half life in CD-1 mouse at 5 mg/kg, iv by LC-MS-MS analysis; format: ADME, organism-based; parameters: dose 5 mg/kg, route intravenous; conditions: in vivo; how it was run: as §3
[12] = Cmax in Wistar rat at 24.8 mg/kg, po by LC-MS-MS analysis; format: ADME, organism-based; parameters: dose 24.8 mg/kg, route oral; conditions: in vivo
How it was run: (§4)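 Female Wistar rats, fasted overnight until 4 h post-dose, given 24.8 mg/kg orally in pH 3.5 HCl/citrate solution. Serial blood sampling from groups of three, 0.17–48 h. Plasma quantified by LC-MS-MS (LLOQ 9.2 ng/ml). Noncompartmental fit of mean profile; bioavailability from dose-corrected AUC ratio versus i.v.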

[13] = Tmax in Wistar rat at 24.8 mg/kg, po by LC-MS-MS analysis; format: ADME, organism-based; parameters: dose 24.8 mg/kg, route oral; conditions: in vivo; how it was run: as §4
Rattus norvegicus = assay: AUC (0 to infinity) in Wistar rat at 24.8 mg/kg, po by LC-MS-MS analysis; format: ADME, organism-based, Plasma; parameters: time infinity, dose 24.8 mg/kg, route oral; conditions: in vivo; how it was run: as §4
[14] = Oral bioavailability in Wistar rat at 24.8 mg/kg by LC-MS-MS analysis; format: ADME, organism-based; conditions: in vivo; how it was run: as §4
[15] = Volume of distribution at steady state Wistar rat at 5.9 mg/kg, iv by LC-MS-MS analysis; format: ADME, organism-based; parameters: dose 5.9 mg/kg, route intravenous; conditions: in vivo, read-out: Vdss
How it was run: (§5)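 Female Wistar rats given 5.9 mg/kg i.v. in pH 3.5 HCl/citrate formulation. Serial blood from groups of three rats, 0.17–48 h. Heparinized plasma extracted with acetonitrile-methanol-acetic acid, LC-MS-MS quantification (LLOQ 9.2 ng/ml); noncompartmental analysis of mean profile.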

[16] = Clearance in Wistar rat at 5.9 mg/kg, iv by LC-MS-MS analysis; format: ADME, organism-based; parameters: dose 5.9 mg/kg, route intravenous; conditions: in vivo; how it was run: as §5
[17] = Half life in Wistar rat at 5.9 mg/kg, iv by LC-MS-MS analysis; format: ADME, organism-based; parameters: dose 5.9 mg/kg, route intravenous; conditions: in vivo; how it was run: as §5
dengue virus type 2 [18] = assay: Antiviral activity against Dengue virus 2 NGC infected in human A549 cells after 2 days by CFI assay in presence of 40 mg/ml human serum albumin; format: functional, organism-based; conditions: A549, 48 h
How it was run: (§6)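 Modified CFI: A549 cells infected with DENV-2 New Guinea C (MOI 0.3) for 1 h without compound. Inoculum then replaced with medium containing compound dilutions plus the stated HSA and/or AGP. On day 2, cells methanol-fixed and intracellular E protein detected by ELISA (4G2 primary, HRP anti-mouse secondary); EC50 derived.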

dengue virus type 2 [19] = assay: Antiviral activity against Dengue virus 2 NGC infected in human A549 cells after 2 days by CFI assay in presence of 2 mg/ml alpha-1-acid glycoprotein; format: functional, organism-based; conditions: A549, 48 h; how it was run: as §6
dengue virus type 2 [20] = assay: Antiviral activity against Dengue virus 2 NGC infected in human A549 cells after 2 days by CFI assay in presence of 40 mg/ml human serum albumin and 2 mg/ml alpha-1-acid glycoprotein; format: functional, organism-based; conditions: A549, 48 h; how it was run: as §6
A549 [21] = assay: Cytotoxicity against human A549 cells up to 25 uM after 48 hrs by MTT assay; format: functional, cell-based

Structure (SMILES): C#C[C@@]1(O)[C@H](O)[C@@H](CO)O[C@H]1n1cc(C(N)=O)c2c(N)ncnc21
- Activity (A549 [1]): Not toxic
- Activity (A549 [2]): Non-toxic
- EC50 (dengue virus type 2 [3]): 2610 nM
- EC50 (dengue virus type 1): 2270 nM
- EC50 (dengue virus type 2 [4]): 1620 nM
- EC50 (dengue virus type 3): 1940 nM
- EC50 (dengue virus type 4): 6990 nM
- EC50 (dengue virus type 2 [5]): 5000 nM
- Cmax [6]: 270 nM
- Tmax [7]: 1 h
- AUC (Mus musculus): 0.42 µM·h
- bioavailability [8]: 1%
- Vd [9]: 0.26 L/kg
- clearance [10]: 21.9 mL/min/kg
- half-life [11]: 1.31 h
- Cmax [12]: 270 nM
- Tmax [13]: 0.17 h
- AUC (Rattus norvegicus): 3.15 µM·h
- bioavailability [14]: 2%
- Vd [15]: 2.71 L/kg
- clearance [16]: 8.98 mL/min/kg
- half-life [17]: 8.33 h
- EC50 (dengue virus type 2 [18]): 4760 nM
- EC50 (dengue virus type 2 [19]): 2520 nM
- EC50 (dengue virus type 2 [20]): 4640 nM
- Activity (A549 [21]): Not toxic

Source: ChEMBL document CHEMBL1629704, “Inhibition of dengue virus by an ester prodrug of an adenosine analog” (Antimicrob Agents Chemother, 2010)
